Reference: PMC4721220 (Expert opinion on investigational drugs, 2013)
Where a SMILES comes first, the peptide text is derived from it.

Columns and labels:
[1] = target: hERG channel (Homo sapiens, UniProt Q12809); test: hERG assay; assay type: cell-based; conditions: concentrations up to 5 mM
[2] = test system: rats; test: 90-day twice-weekly IV repeated-dose study in rats; assay type: in vivo, rat; conditions: up to 300 mg/kg (highest evaluated)
[3] = test system: dogs; test: 90-day twice-weekly IV repeated-dose study in dogs; assay type: in vivo, dog; conditions: up to 200 mg/kg (highest evaluated)
[4] = test system: rats; test: Pentylenetetrazole convulsant activity; assay type: in vivo, rat; conditions: single dose 500 mg/kg IV, 60 min following pentylenetetrazole administration
[5] = test system: conscious instrumented dogs; test: Cardiovascular safety in conscious instrumented dogs; assay type: in vivo, dog; conditions: single IV bolus doses up to 500 mg/kg
[6] = Compatibility with human blood, serum and plasma in vitro; conditions: concentrations up to 3 mg/ml in vitro
[7] = test system: subjects with major depressive disorder; test: Phase IIa safety; assay type: in vivo, human
In short: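 Randomized, double-blind, placebo-controlled, parallel-group trial at 12 US centres (116 adults). Subjects had MDD by SCID and <25% response (ATRQ) to antidepressants in the current episode, followed by a 14-day antidepressant washout. Each received a single IV infusion over 3–15 min of normal saline or 1, 5, 10 or 30 mg/kg test compound. Subjects stayed ≥24 h in unit, with continuous ECG and pulse oximetry to 4 h, then follow-up visits.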

[8] = Plasma pharmacokinetics in dogs; assay type: in vivo, dog
[9] = Plasma pharmacokinetics in rats; assay type: in vivo, rat
[10] = test system: conscious rats; test: Respiratory safety, plethysmography in conscious rats; assay type: in vivo, rat; conditions: single IV bolus dose up to 415 mg/kg, the highest dose evaluated
[11] = test system: rats; test: Single-dose IV toxicology study in rats; assay type: in vivo, rat
In short: (§1)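 Single IV doses up to 1000 mg/kg were given to rats and dogs. End-points were clinical observations, body weight, clinical chemistry, hematology, urinalysis, and gross and microscopic pathology.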

[12] = Phase I safety and pharmacokinetics study in normal human volunteers; assay type: in vivo; conditions: for t1/2 initial / AUC(0-inf) / Cmax / clearance: plasma; for t1/2 initial: normal human volunteers, Mean ± SEM, n = 4; for Vd / AUC(0-inf) / Cmax / clearance: human, iv; for Vd: in vivo
In short: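 Normal volunteers received a single IV dose via the antecubital vein, over a dose range of 0.5–25 mg/kg. Plasma Cmax and AUC were determined, with n = 4 subjects per dose, reported as Mean ± SEM.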

[13] = test system: mouse; test: Mouse micronucleus assay; conditions: in vivo
[14] = Ames mutagenesis assay
[15] = test system: male or female rats; test: Behavioral safety; assay type: in vivo, rat
[16] = test system: dogs; test: Single-dose IV toxicology study in dogs; assay type: in vivo, dog
In short: as §1

[17] = test system: mouse lymphoma; test: Mouse lymphoma assay; assay type: cell-based
[18] = test system: dog-isolated Purkinje fibers; test: Electrophysiology in dog-isolated Purkinje fibers; assay type: cell-based; conditions: concentrations up to 1 mM, the highest evaluated
[19] = twice-weekly dosing for 3 months

hERG channel, sequence (Q12809 whole entry): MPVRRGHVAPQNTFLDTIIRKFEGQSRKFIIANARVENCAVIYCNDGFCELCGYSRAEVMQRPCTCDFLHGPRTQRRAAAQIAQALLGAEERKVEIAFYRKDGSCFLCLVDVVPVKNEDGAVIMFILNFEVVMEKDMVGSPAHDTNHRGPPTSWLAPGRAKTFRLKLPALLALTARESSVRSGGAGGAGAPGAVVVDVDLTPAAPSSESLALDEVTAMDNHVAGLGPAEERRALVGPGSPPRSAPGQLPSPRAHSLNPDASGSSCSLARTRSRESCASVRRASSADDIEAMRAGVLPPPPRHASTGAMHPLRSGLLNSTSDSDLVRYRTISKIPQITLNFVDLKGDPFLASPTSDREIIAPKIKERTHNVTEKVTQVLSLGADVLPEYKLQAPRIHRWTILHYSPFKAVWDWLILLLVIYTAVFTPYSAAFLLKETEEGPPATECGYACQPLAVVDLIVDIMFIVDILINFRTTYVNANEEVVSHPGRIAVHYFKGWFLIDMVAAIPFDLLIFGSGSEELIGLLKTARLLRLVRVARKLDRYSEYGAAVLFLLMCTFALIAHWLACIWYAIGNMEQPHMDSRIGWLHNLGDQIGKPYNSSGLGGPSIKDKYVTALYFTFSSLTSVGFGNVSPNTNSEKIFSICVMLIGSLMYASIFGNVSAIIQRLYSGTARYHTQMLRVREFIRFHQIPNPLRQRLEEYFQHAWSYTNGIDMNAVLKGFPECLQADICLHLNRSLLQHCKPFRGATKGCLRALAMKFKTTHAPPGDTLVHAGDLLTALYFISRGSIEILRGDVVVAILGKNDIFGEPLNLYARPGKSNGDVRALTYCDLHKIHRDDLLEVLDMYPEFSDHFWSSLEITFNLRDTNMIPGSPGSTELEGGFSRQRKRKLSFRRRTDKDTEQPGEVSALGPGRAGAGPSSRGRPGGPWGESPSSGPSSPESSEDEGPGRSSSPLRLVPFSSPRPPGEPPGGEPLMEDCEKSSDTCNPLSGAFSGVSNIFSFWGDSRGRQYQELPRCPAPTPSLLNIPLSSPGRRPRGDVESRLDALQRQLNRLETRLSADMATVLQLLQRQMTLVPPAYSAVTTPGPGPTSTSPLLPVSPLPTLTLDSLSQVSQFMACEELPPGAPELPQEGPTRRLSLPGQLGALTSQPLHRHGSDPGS

For `C[C@@H](O)[C@H](N)C(=O)N1CCC[C@H]1C(=O)N1CCC[C@H]1C(=O)N[C@H](C(N)=O)[C@@H](C)O` [GLYX-13] (H-TPPT-NH2), the “current through the hERG channel” value [1] was “did not affect current through the hERG channel”, the “tolerability, repeated dose” value [2] was “well tolerated” and the “tolerability, repeated dose” value [3] was “well tolerated”. For the same molecule, the convulsant activity [4] was “did not affect convulsant activity”, the “heart rate, blood pressure, ECG parameters” value [5] was “nor did GLYX-13 administered at single IV bolus doses up to 500 mg/kg affect heart rate, blood pressure, or any ECG parameter” and the “compatibility with human blood, serum, and plasma” value [6] was “completely compatible”. The “suicidality (Columbia-Suicide Severity Rating Scale)” value ([7]; 14- or 28-day course of observation following dosing) was “did not cause any increase in suicidality”, the “BPRS+ score (psychotomimetic effects)” value ([7]; any time following dosing) was “did not increase BPRS+ score” and the “treatment-related serious adverse events” value ([7]; single IV dose 1, 5, 10 or 30 mg/kg) was “No treatment-related serious adverse events”. For the same molecule, the plasma half-life ([8]; 20 – 200 mg/kg IV) was 5 to 8 min, the “half-life after repeated dosing” value [8, 19] was “retained its short half-life” and the plasma half-life ([9]; 30 – 300 mg/kg IV) was 2 to 3 min. For the same molecule, the “half-life after repeated dosing” value [9, 19] was “retained its short half-life”, the respiratory parameters [10] was “nor did GLYX-13 affect any respiratory parameter” and the “tolerability, single doses” value ([11]; doses up to 500 mg/kg IV) was “well tolerated”. The “toxicology findings, single dose” value ([11]; doses up to 1000 mg/kg IV) was “No observational, body weight, clinical chemistry, hematology, urinalysis, or gross or microscopic pathological signals were observed”, the t1/2 initial ([12]; 1 mg/kg IV) was 4.7 ± 0.5 min and the t1/2 initial ([12]; 5 mg/kg IV) was 7.4 ± 0.9 min. For the same molecule, the t1/2 initial ([12]; 10 mg/kg IV) was 9.0 ± 0.6 min, the t1/2 initial ([12]; 20 mg/kg IV) was 14.0 ± 2.1 min and the “increase of Cmax with dose” value ([12]; dose range 0.5 – 10 mg/kg IV) was “supralinearly”. The “increase of AUC with dose” value ([12]; dose range 0.5 – 25 mg/kg IV) was “supralinearly”, the “increase of Cmax with dose” value ([12]; dose range 10–25 mg/kg IV) was “linearly” and the Vd ([12]; 1 mg/kg) was 0.17 ± 0.03 L/kg. The Vd ([12]; 5 mg/kg) was 0.31 ± 0.14 L/kg, the Vd ([12]; 10 mg/kg) was 0.12 ± 0.01 L/kg and the Vd ([12]; 20 mg/kg) was 0.1 ± 0.03 L/kg. For the same molecule, the AUC(0-inf) ([12]; 1 mg/kg) was 533 ng·h/mL, the Cmax ([12]; 1 mg/kg) was 5.2 ± 0.9 µg/mL and the clearance ([12]; 1 mg/kg) was 33.7 mL/min/kg. For the same molecule, the AUC(0-inf) ([12]; 5 mg/kg) was 4800 ng·h/mL, the Cmax ([12]; 5 mg/kg) was 26 ± 11 µg/mL and the clearance ([12]; 5 mg/kg) was 34.8 mL/min/kg. For the same molecule, the AUC(0-inf) ([12]; 10 mg/kg) was 19400 ng·h/mL, the Cmax ([12]; 10 mg/kg) was 100 ± 21 µg/mL and the clearance ([12]; 10 mg/kg) was 9 mL/min/kg. For the same molecule, the AUC(0-inf) ([12]; 20 mg/kg) was 67200 ng·h/mL, the Cmax ([12]; 20 mg/kg) was 182 ± 56 µg/mL and the clearance ([12]; 20 mg/kg) was 5 mL/min/kg. For the same molecule, the mouse micronucleus assay [13] was “inactive”, the Ames mutagenesis [14] was “inactive” and the “hyperlocomotion (signal for psychotomimetic effects)” value ([15]; any dose evaluated) was “did not induce hyperlocomotion”. For the same molecule, the adverse behavioral responses ([15]; single doses up to 500 mg/kg IV, the highest dose evaluated, male or female rats) was “No adverse behavioral responses”, the motor coordination ([15]; up to 500 mg/kg IV, male or female rats) was “did not affect motor coordination” and the “tolerability, single doses” value ([16]; doses up to 500 mg/kg IV) was “well tolerated”. For the same molecule, the “toxicology findings, single dose” value ([16]; doses up to 1000 mg/kg IV) was “No observational, body weight, clinical chemistry, hematology, urinalysis, or gross or microscopic pathological signals were observed”, the mouse lymphoma assay [17] was “inactive” and the “electrophysiological parameters in Purkinje fibers” value [18] was “did not significantly alter any of the electrophysiological parameters”.
